Measured values published in article PMC4764504 (Journal of medicinal chemistry, 2015).
Where “and” joins values, the source holds several entries; their conditions need not be identical. Equal values may be shown once.

What was measured:
DBT glioma cells = assay: Competitive amino acid cell uptake assays; assay type: cell-based, mouse; settings: 60 s, 37 °C
In short: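 Mouse DBT glioma cells were seeded at 1 × 10⁵ cells/well and grown 48 h in 10% FBS DMEM under 5% CO₂. Cells were washed twice in 37 °C buffer, then exposed for 60 s at 37 °C, pH 7.40, to the radiotracer. Buffers were Na phosphate-buffered saline or choline-substituted Na-free buffer. Controls had 10 mM sucrose; BCH was 10 mM. Cells were washed with ice-cold buffer, lysed in 0.2% SDS/0.2 M NaOH, γ-counted, and normalized to added activity and BCA protein. Values are % of control, triplicate × two plates.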

[1] = tested on: BALB/c Mice with Subcutaneous Flank DBT Tumors; assay: Whole body biodistribution in mice with subcutaneous DBT gliomas; assay type: in vivo, mouse; settings: for biodistribution, tumor uptake: subcutaneous DBT tumor
In short: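 Male BALB/c mice carried subcutaneous flank DBT tumors (5 × 10⁵ cells) and were used at day 14. Under 1% isoflurane–oxygen, each received ~56 μCi (2.07 MBq) of ⁷⁶Br-labelled or 45 μCi (1.67 MBq) of ¹²³I-labelled test compound by tail vein in 0.9% saline. Mice were killed at 5 min, 30 min, 1, 3 and 24 h (n = 4 per time). Tissues were weighed and γ-counted with decay correction, giving % ID/g.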

C[C@](N)(/C=C/[123I])C(=O)O [[^123I]8, (S)-amino-2-methyl-4-[^123I]iodo-3-(E)-butenoic acid, reference compound]
uptake relative to control (DBT glioma cells; Na BCH condition (BCH 10 mM, system L inhibitor, sodium buffer)): 39 ± 12% | uptake compared to sodium control (DBT glioma cells; choline + BCH (sodium-free, Cho-BCH)): 31 ± 12% | uptake compared to the sodium control (DBT glioma cells; choline control (sodium-free, Cho-sucrose)): 33 ± 6.6% | uptake relative to the control (DBT glioma cells; in the presence of MeAIB (10 mM, system A inhibitor), sodium buffer): 25 ± 3.4% | biodistribution, blood ([1]; 5 min after i.v. injection): 3.86 ± 0.50 % ID/g | biodistribution, blood ([1]; 30 min after i.v. injection): 1.07 ± 0.16 % ID/g | biodistribution, blood ([1]; 1 h after i.v. injection): 0.37 ± 0.05 % ID/g | biodistribution, blood ([1]; 3 h after i.v. injection): 0.07 ± 0.02 % ID/g | biodistribution, blood ([1]; 24 h after i.v. injection): 0.0005 ± 0.0000 % ID/g | biodistribution, bone ([1]; 5 min after i.v. injection): 1.94 ± 0.28 % ID/g | biodistribution, bone ([1]; 30 min after i.v. injection): 1.20 ± 0.21 % ID/g | biodistribution, bone ([1]; 1 h after i.v. injection): 0.55 ± 0.39 % ID/g | biodistribution, bone ([1]; 3 h after i.v. injection): 0.39 ± 0.35 % ID/g | biodistribution, bone ([1]; 24 h after i.v. injection): 0.0042 ± 0.0020 % ID/g | biodistribution, brain ([1]; 5 min after i.v. injection): 0.27 ± 0.03 % ID/g | biodistribution, brain ([1]; 30 min after i.v. injection): 0.17 ± 0.04 % ID/g | biodistribution, brain ([1]; 1 h after i.v. injection): 0.27 ± 0.35 % ID/g | biodistribution, brain ([1]; 3 h after i.v. injection): 0.07 ± 0.00 % ID/g | biodistribution, brain ([1]; 24 h after i.v. injection): 0.0010 ± 0.0003 % ID/g | biodistribution, fat ([1]; 5 min after i.v. injection): 0.87 ± 0.26 % ID/g | biodistribution, fat ([1]; 30 min after i.v. injection): 0.22 ± 0.09 % ID/g | biodistribution, fat ([1]; 1 h after i.v. injection): 0.19 ± 0.07 % ID/g | biodistribution, fat ([1]; 3 h after i.v. injection): 0.04 ± 0.01 % ID/g | biodistribution, heart ([1]; 5 min after i.v. injection): 2.30 ± 0.02 % ID/g | biodistribution, heart ([1]; 30 min after i.v. injection): 1.78 ± 0.35 % ID/g | biodistribution, heart ([1]; 1 h after i.v. injection): 0.90 ± 0.06 % ID/g | biodistribution, heart ([1]; 3 h after i.v. injection): 0.18 ± 0.05 % ID/g | biodistribution, heart ([1]; 24 h after i.v. injection): 0.0005 ± 0.0005 % ID/g | biodistribution, kidney ([1]; 5 min after i.v. injection): 31.27 ± 6.91 % ID/g | biodistribution, kidney ([1]; 30 min after i.v. injection): 9.90 ± 3.24 % ID/g | biodistribution, kidney ([1]; 1 h after i.v. injection): 2.68 ± 0.55 % ID/g | biodistribution, kidney ([1]; 3 h after i.v. injection): 0.39 ± 0.09 % ID/g | biodistribution, kidney ([1]; 24 h after i.v. injection): 0.0032 ± 0.0017 % ID/g | biodistribution, liver (all) ([1]; 5 min after i.v. injection): 2.83 ± 0.25 % ID/g | biodistribution, liver (all) ([1]; 30 min after i.v. injection): 0.91 ± 0.20 % ID/g | biodistribution, liver (all) ([1]; 1 h after i.v. injection): 0.25 ± 0.03 % ID/g | biodistribution, liver (all) ([1]; 3 h after i.v. injection): 0.07 ± 0.02 % ID/g | biodistribution, liver (all) ([1]; 24 h after i.v. injection): 0.0006 ± 0.0002 % ID/g | biodistribution, lung ([1]; 5 min after i.v. injection): 3.54 ± 0.31 % ID/g | biodistribution, lung ([1]; 30 min after i.v. injection): 1.01 ± 0.28 % ID/g | biodistribution, lung ([1]; 1 h after i.v. injection): 0.33 ± 0.06 % ID/g | biodistribution, lung ([1]; 3 h after i.v. injection): 0.06 ± 0.02 % ID/g | biodistribution, lung ([1]; 24 h after i.v. injection): 0.0007 ± 0.0006 % ID/g | biodistribution, muscle ([1]; 5 min after i.v. injection): 1.65 ± 0.05 % ID/g | biodistribution, muscle ([1]; 30 min after i.v. injection): 1.41 ± 0.22 % ID/g | biodistribution, muscle ([1]; 1 h after i.v. injection): 0.68 ± 0.17 % ID/g | biodistribution, muscle ([1]; 3 h after i.v. injection): 0.12 ± 0.06 % ID/g | biodistribution, muscle ([1]; 24 h after i.v. injection): 0.0011 ± 0.0006 % ID/g | biodistribution, pancreas ([1]; 5 min after i.v. injection): 29.26 ± 8.15 % ID/g | biodistribution, pancreas ([1]; 30 min after i.v. injection): 21.03 ± 4.38 % ID/g | biodistribution, pancreas ([1]; 1 h after i.v. injection): 5.75 ± 1.20 % ID/g | biodistribution, pancreas ([1]; 3 h after i.v. injection): 0.99 ± 0.46 % ID/g | biodistribution, pancreas ([1]; 24 h after i.v. injection): 0.0052 ± 0.0021 % ID/g | biodistribution, spleen ([1]; 5 min after i.v. injection): 3.92 ± 0.99 % ID/g | biodistribution, spleen ([1]; 30 min after i.v. injection): 2.23 ± 0.34 % ID/g | biodistribution, spleen ([1]; 1 h after i.v. injection): 0.68 ± 0.12 % ID/g | biodistribution, spleen ([1]; 3 h after i.v. injection): 0.15 ± 0.05 % ID/g | biodistribution, spleen ([1]; 24 h after i.v. injection): 0.0012 ± 0.0010 % ID/g | biodistribution, tumor uptake ([1]; 5 min after i.v. injection): 2.8 ± 0.8 % ID/g and 2.78 ± 0.83 % ID/g | biodistribution, tumor uptake ([1]; 30 min after i.v. injection): 2.7 ± 0.6 % ID/g and 2.68 ± 0.56 % ID/g | biodistribution, tumor uptake ([1]; 1 h after i.v. injection): 1.53 ± 0.66 % ID/g | biodistribution, tumor uptake ([1]; 3 h after i.v. injection): 0.65 ± 0.16 % ID/g | biodistribution, tumor uptake ([1]; 24 h after i.v. injection): 0.0012 ± 0.0007 % ID/g | biodistribution, thyroid ([1]; thyroid, 5 min after i.v. injection): 2.51 ± 0.39 % ID/g | thyroid uptake ([1]; thyroid, 5 min after injection): 2.5 ± 0.4 % ID/organ | biodistribution, thyroid ([1]; thyroid, 30 min after i.v. injection): 1.38 ± 0.38 % ID/g | biodistribution, thyroid ([1]; thyroid, 1 h after i.v. injection): 0.97 ± 0.28 % ID/g | biodistribution, thyroid ([1]; thyroid, 3 h after i.v. injection): 0.65 ± 0.29 % ID/g | thyroid activity ([1]; thyroid, 3 h after injection): approximately 0.7 % ID/organ | biodistribution, thyroid ([1]; thyroid, 24 h after i.v. injection): 0.6527 ± 0.2135 % ID/g | thyroid activity ([1]; thyroid, 24 h after injection): approximately 0.7 % ID/organ | thyroid activity as share of the administered activity ([1]; thyroid, 24 h after injection): less than 1%
